What all share (type): tissue-based
Experiment [1] has as its target T1, Amine oxidase [flavin-containing] B (Rattus norvegicus, UniProt P19643).
T1 sequence (P19643 whole entry): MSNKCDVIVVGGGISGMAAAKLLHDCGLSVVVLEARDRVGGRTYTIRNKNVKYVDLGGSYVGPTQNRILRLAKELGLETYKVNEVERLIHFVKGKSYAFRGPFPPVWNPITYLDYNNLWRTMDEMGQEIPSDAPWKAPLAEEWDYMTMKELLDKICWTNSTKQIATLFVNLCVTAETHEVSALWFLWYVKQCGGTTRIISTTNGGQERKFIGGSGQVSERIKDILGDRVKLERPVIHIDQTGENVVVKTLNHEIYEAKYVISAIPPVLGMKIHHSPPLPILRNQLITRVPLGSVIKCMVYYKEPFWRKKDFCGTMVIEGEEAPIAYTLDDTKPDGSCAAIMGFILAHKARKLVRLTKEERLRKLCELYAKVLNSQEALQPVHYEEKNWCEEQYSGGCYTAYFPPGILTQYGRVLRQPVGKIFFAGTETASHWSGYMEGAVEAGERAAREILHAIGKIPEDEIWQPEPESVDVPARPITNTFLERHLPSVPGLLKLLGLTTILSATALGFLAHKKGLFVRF
Put plainly: Inhibition of MAO-B in rat liver homogenate by spectrophotometry-based Holt method.

Experiment [2] concerns the target T2, Amine oxidase [flavin-containing] A (Rattus norvegicus, UniProt P21396).
T2 sequence (P21396 whole entry): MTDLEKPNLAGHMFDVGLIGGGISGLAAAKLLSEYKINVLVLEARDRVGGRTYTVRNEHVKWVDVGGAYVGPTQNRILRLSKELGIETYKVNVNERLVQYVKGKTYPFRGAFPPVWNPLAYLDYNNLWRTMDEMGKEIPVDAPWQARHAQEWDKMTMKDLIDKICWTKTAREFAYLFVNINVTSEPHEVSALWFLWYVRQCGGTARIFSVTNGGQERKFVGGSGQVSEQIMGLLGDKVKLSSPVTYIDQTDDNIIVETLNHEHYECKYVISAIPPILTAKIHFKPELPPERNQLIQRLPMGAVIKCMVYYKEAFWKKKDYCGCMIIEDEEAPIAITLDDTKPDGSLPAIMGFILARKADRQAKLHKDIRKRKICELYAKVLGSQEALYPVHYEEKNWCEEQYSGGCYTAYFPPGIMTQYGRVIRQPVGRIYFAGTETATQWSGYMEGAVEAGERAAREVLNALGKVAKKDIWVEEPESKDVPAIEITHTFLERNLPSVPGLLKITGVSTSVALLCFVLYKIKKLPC
Kind of experiment: Inhibition of MAO-A in rat liver homogenate by spectrophotometry-based Holt method.

The species named for experiment [3] is Rattus norvegicus. Put plainly: Selectivity ratio of Ki for MAO-A in rat liver homogenate to Ki for MAO-B in rat liver homogenate. A digest of the protocol:
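Rat liver MAO; isoform isolated by blocking the other with pargyline or clorgyline. p-Tyramine substrate (2.5 mM for MAO-B). Inhibitor (DMSO) pre-incubated with homogenate 60 min, 37 °C. Holt coupled assay (vanillinic acid, 4-aminoantipyrine, peroxidase; potassium phosphate pH 7.6) read at 498 nm, 37 °C, 60 min. Ki from kinetics, mean of three experiments; index = Ki(MAO-A)/Ki(MAO-B).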

The structures appear in SMILES notation.

With `O=S(=O)(c1ccccc1)N1N=C(c2ccccc2O)CC1c1ccccc1O` (stereo not given), the Ki is 1550 µM in experiment [1] and 0.91 µM in experiment [2].

Turning to `O=C(c1ccccc1)N1N=C(c2ccccc2O)CC1c1ccc(O)cc1` (stereo not given), the Ki was 20300 µM in experiment [1] and 5.77 µM in experiment [2].

Turning to `Cc1ccc(S(=O)(=O)N2N=C(c3ccccc3O)CC2c2ccccc2O)cc1` (stereo not given), the Ki in experiment [1] came to 620 µM; in experiment [2] it was 0.36 µM.

Consider `Oc1ccccc1C1=NNC(c2ccccc2O)C1` (stereo not given), for which the Ki in experiment [1] amounted to 0.78 µM; in experiment [2], 3.7 µM. Also, the Ratio Ki in experiment [3] came out at 4.74.

For `N=C(NO)N1N=C(c2ccccc2O)CC1c1ccc(O)cc1` (stereo not given), the Ki in experiment [1] came out at 210 µM; in experiment [2], 10.6 µM.

On to `Cc1ccc(S(=O)(=O)N2N=C(c3ccccc3O)CC2c2ccc(O)cc2)cc1` (stereo not given), for which the Ki in experiment [2] came to 0.6 µM.

Consider `O=C(c1ccccc1)N1N=C(c2ccccc2O)CC1c1ccccc1O` (stereo not given), for which affinity in experiment [2] was put at a Ki of 0.8 µM.

As for `N=C(NO)N1N=C(c2ccccc2O)CC1c1ccccc1O` (stereo not given), the values for the Ki in experiment [1] and in experiment [2] were 96.8 µM and 15.7 µM, respectively.

Consider `O=S(=O)(c1ccccc1)N1N=C(c2ccccc2O)CC1c1ccc(O)cc1` (stereo not given), for which the figures for the Ki in experiment [1] and in experiment [2] were 700 µM and 0.68 µM, respectively.

As to `Oc1ccc(C2CC(c3ccccc3O)=NN2)cc1` (stereo not given), the Ki in experiment [1] stood at 0.6 µM; in experiment [2] it was 3.9 µM. Also, the Ratio Ki in experiment [3] turned out to be 6.49.

As a reminder, the Ki is the equilibrium dissociation constant of an inhibitor or competing ligand from its target. Read a low Ki as higher affinity.

The values are drawn from ChEMBL document CHEMBL1153160, “Towards development of selective and reversible pyrazoline based MAO-inhibitors: Synthesis, biological evaluation and docking studies” (Bioorg Med Chem Lett, 2010).
